Assay results gathered from unrelated publications.
Lines come from different studies, so protocols differ.
MPO: Myeloperoxidase (MPO, Homo sapiens, UniProt P05164)
DUOX2: DUOX2 (Homo sapiens, UniProt Q9NRD8)
HTR1F: 5-hydroxytryptamine receptor 1F (HTR1F, Homo sapiens, UniProt P30939)

| Compound | target | test | setting | measurement | value |
| --- | --- | --- | --- | --- | --- |
| CC(=O)c1cccc(NC(=O)c2cc3c(cc2[N+](=O)[O-])OCO3)c1 | MPO | enzyme activity, inhibitor | – | IC50 | 10 µM |
| O=c1oc(-c2cccnc2)nc2ccccc12 | Plasma kallikrein (KLKB1, Homo sapiens, UniProt P03952) | enzyme activity, inhibitor, absorbance | – | IC50 | > 50 µM |
| COc1ccc(CNC(=O)c2cc3c(cc2[N+](=O)[O-])OCO3)cc1 | MPO | enzyme activity, inhibitor | – | IC50 | 4.5 µM |
| C[C@H]1COC2=C1C(=O)C(=O)c1c2ccc2c1CCCC2(C)C | DUOX2 | enzyme activity, inhibitor | cell membranes | IC50 | 2.1 µM |
| CN1CCN2c3ccccc3Cc3ccccc3C2C1 (stereo not shown) | HTR1F | G protein activation, agonist, BRET | – | EC50 | 0.0475 µM |
| C[C@@H]1CN(C(=O)[C@@H]2CN(C(C)(C)C)C[C@H]2c2ccc(F)cc2F)C[C@H](C)[C@@]1(O)c1ccccc1 | Melanocortin receptor 4 (MC4R, Homo sapiens, UniProt P32245) | ligand displacement, radioligand | – | Ki | 0.199 µM |
| CCOc1ccccc1OCCN[C@H](C)Cc1ccc(OC)c(S(N)(=O)=O)c1 | Anoctamin-1 (Ano1, Mus musculus, UniProt Q8BHY3) | ion current, inhibitor, patch clamp | – | IC50 | 7.22 µM |
| CC(C)CCC[C@@H](C)[C@H]1CC[C@H]2[C@@H]3CC[C@H]4C[C@H](N)CC[C@]4(C)[C@H]3CC[C@]12C | Phosphatidylinositol 3,4,5-trisphosphate 5-phosphatase 1 (INPP5D, Homo sapiens, UniProt Q92835) | enzyme activity, inhibitor, absorbance | pH 7.4 | IC50 | 22.4 µM |
| Nc1ncnc2c1ncn2[C@@H]1O[C@H](COP(=O)(O)OP(=O)(O)OP(=O)(O)OP(=O)(O)OP(=O)(O)OC[C@H]2O[C@@H](n3cnc4c(N)ncnc43)[C@H](O)[C@@H]2O)[C@@H](O)[C@H]1O | adk (Escherichia coli, UniProt P69441) | binding, ITC | – | Kd | 0.2 µM |
| CCCC(=O)NCCCN1CCc2c([nH]c3ccc(Cl)cc23)C1 | Sodium-dependent noradrenaline transporter (SLC6A2, Homo sapiens, UniProt P23975) | transporter uptake, inhibitor | – | IC50 | 250 µM |
| CN(C)CCOC1=Cc2ccccc2Sc2ccc(Cl)cc21 | HTR1F | G protein activation, agonist, BRET | – | EC50 | 1.82 µM |
| Cc1coc2c1C(=O)C(=O)c1c-2ccc2c1CCCC2(C)CO (stereo not shown) | DUOX2 | enzyme activity, inhibitor | cell membranes | IC50 | 8.9 µM |
| O=c1oc2cc(O)ccc2c2ccc(O)cc12 | Glutaminase kidney isoform, mitochondrial (GLS, Homo sapiens, UniProt O94925) | binding, SPR | – | Kd | 0.000266 µM |
